Results published in ChEMBL document CHEMBL1154716, “Synthesis of some new S-triazine based chalcones and their derivatives as potent antimicrobial agents” (2010).
≈ marks a conversion by molar mass, not a printed value. Calls of active or inactive are those of the source. The rule behind the calls is not given here.

Assays:
Enterobacter cloacae [1] = experiment: Antimicrobial activity against Enterobacter cloacae after 24 hrs by microdilution technique; assay type: functional
Procedure, shortened: (§1)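 Broth microdilution in LB medium. Inoculum is 1.0 × 10^4 cfu per well, from a saline-adjusted suspension of 1.0 × 10^5 cfu/ml. Compounds are dissolved in DMSO. Incubated 24 h at 28 C. MIC is the lowest concentration with no visible growth under a binocular microscope. MBC is read by subculture into fresh broth for 72 h, with no growth taken as 99.5% kill. OD is read at 655 nm.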

Bacillus cereus [2] = experiment: Antimicrobial activity against Bacillus cereus at 10 ug/disk after 24 hrs by disk diffusion assay; assay type: functional
Procedure, shortened: (§2)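 Disc diffusion on 4 mm filter discs. Bacteria are grown overnight in LB at 28 C, then adjusted in saline to 1.0 × 10^5 cfu/ml. The suspension is mixed into top agar over peptone agar plates. Plates are incubated 24 h at 28 C, and growth-inhibition zone diameter is measured. Streptomycin and ampicillin controls are applied from a 1 mg/ml stock. Tests are done in duplicate.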

Pseudomonas aeruginosa [3] = experiment: Antimicrobial activity against Pseudomonas aeruginosa at 1 umol/disk after 24 hrs by disk diffusion assay; assay type: functional; procedure, shortened: as §2
Bacillus cereus [4] = experiment: Antimicrobial activity against Bacillus cereus after 24 hrs by microdilution technique; assay type: functional; procedure, shortened: as §1
Escherichia coli [5] = experiment: Antimicrobial activity against Escherichia coli at 1 umol/spot after 18 hrs by TLC-bioautographic method; assay type: functional
Procedure, shortened: (§3)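 TLC bioautography. Samples are spotted on silica gel TLC plates, then sprayed with bacteria (1.0 × 10^5 cfu/ml) in tryptic soy broth. Plates are incubated 18 h at 37 C and sprayed with 3% aqueous p-iodonitrotetrazolium violet. After a further 3 h, growth is stopped with 70% EtOH. White zones on a pink background are scored as inhibition-zone diameter with standard errors.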

Staphylococcus aureus [6] = experiment: Antimicrobial activity against Staphylococcus aureus after 24 hrs by microdilution technique; assay type: functional; procedure, shortened: as §1
Bacillus cereus [7] = experiment: Antimicrobial activity against Bacillus cereus at 1 umol/spot after 18 hrs by TLC-bioautographic method; assay type: functional; procedure, shortened: as §3
Pseudomonas aeruginosa [8] = experiment: Antimicrobial activity against Pseudomonas aeruginosa at 10 ug/disk after 24 hrs by disk diffusion assay; assay type: functional; procedure, shortened: as §2
Salmonella typhimurium [9] = experiment: Antimicrobial activity against Salmonella Typhimurium at 10 ug/disk after 24 hrs by disk diffusion assay; assay type: functional, organism-based; settings: Salmonella enterica subsp. enterica serovar Typhimurium; procedure, shortened: as §2
Pseudomonas aeruginosa [10] = experiment: Antimicrobial activity against Pseudomonas aeruginosa after 24 hrs by microdilution technique; assay type: functional; procedure, shortened: as §1
Staphylococcus aureus [11] = experiment: Antimicrobial activity against Staphylococcus aureus at 10 ug/disk after 24 hrs by disk diffusion assay; assay type: functional; procedure, shortened: as §2
Bacillus cereus [12] = experiment: Antimicrobial activity against Bacillus cereus at 1 umol/disk after 24 hrs by disk diffusion assay; assay type: functional; procedure, shortened: as §2
Staphylococcus aureus [13] = experiment: Antimicrobial activity against Staphylococcus aureus at 1 umol/spot after 18 hrs by TLC-bioautographic method; assay type: functional; procedure, shortened: as §3
Escherichia coli [14] = experiment: Antimicrobial activity against Escherichia coli at 10 ug/disk after 24 hrs by disk diffusion assay; assay type: functional; procedure, shortened: as §2
Micrococcus flavus [15] = experiment: Antimicrobial activity against Micrococcus flavus at 1 umol/disk after 24 hrs by disk diffusion assay; assay type: functional; procedure, shortened: as §2
Listeria monocytogenes [16] = experiment: Antimicrobial activity against Listeria monocytogenes at 1 umol/disk after 24 hrs by disk diffusion assay; assay type: functional; procedure, shortened: as §2
Micrococcus flavus [17] = experiment: Antimicrobial activity against Micrococcus flavus at 1 umol/spot after 18 hrs by TLC-bioautographic method; assay type: functional; procedure, shortened: as §3
Salmonella typhimurium [18] = experiment: Antimicrobial activity against Salmonella Typhimurium at 1 umol/spot after 18 hrs by TLC-bioautographic method; assay type: functional, Salmonella enterica subsp. enterica serovar Typhimurium; procedure, shortened: as §3
Micrococcus flavus [19] = experiment: Antimicrobial activity against Micrococcus flavus after 24 hrs by microdilution technique; assay type: functional; procedure, shortened: as §1
Enterobacter cloacae [20] = experiment: Antimicrobial activity against Enterobacter cloacae at 1 umol/disk after 24 hrs by disk diffusion assay; assay type: functional; procedure, shortened: as §2
Salmonella typhimurium [21] = experiment: Antimicrobial activity against Salmonella Typhimurium at 1 umol/disk after 24 hrs by disk diffusion assay; assay type: functional, organism-based; settings: Salmonella enterica subsp. enterica serovar Typhimurium; procedure, shortened: as §2
Escherichia coli [22] = experiment: Antimicrobial activity against Escherichia coli at 1 umol/disk after 24 hrs by disk diffusion assay; assay type: functional; procedure, shortened: as §2
Micrococcus flavus [23] = experiment: Antimicrobial activity against Micrococcus flavus at 10 ug/disk after 24 hrs by disk diffusion assay; assay type: functional; settings: read-out: IZ; procedure, shortened: as §2
Escherichia coli [24] = experiment: Antimicrobial activity against Escherichia coli after 24 hrs by microdilution technique; assay type: functional; procedure, shortened: as §1
Listeria monocytogenes [25] = experiment: Antimicrobial activity against Listeria monocytogenes at 10 ug/disk after 24 hrs by disk diffusion assay; assay type: functional; procedure, shortened: as §2
Listeria monocytogenes [26] = experiment: Antimicrobial activity against Listeria monocytogenes at 1 umol/spot after 18 hrs by TLC-bioautographic method; assay type: functional; procedure, shortened: as §3
Pseudomonas aeruginosa [27] = experiment: Antimicrobial activity against Pseudomonas aeruginosa at 1 umol/spot after 18 hrs by TLC-bioautographic method; assay type: functional; procedure, shortened: as §3
Salmonella typhimurium [28] = experiment: Antimicrobial activity against Salmonella Typhimurium after 24 hrs by microdilution technique; assay type: functional, Salmonella enterica subsp. enterica serovar Typhimurium; settings: Salmonella enterica; procedure, shortened: as §1
Enterobacter cloacae [29] = experiment: Antimicrobial activity against Enterobacter cloacae at 10 ug/disk after 24 hrs by disk diffusion assay; assay type: functional; procedure, shortened: as §2
Enterobacter cloacae [30] = experiment: Antimicrobial activity against Enterobacter cloacae at 1 umol/spot after 18 hrs by TLC-bioautographic method; assay type: functional; procedure, shortened: as §3
Listeria monocytogenes [31] = experiment: Antimicrobial activity against Listeria monocytogenes after 24 hrs by microdilution technique; assay type: functional; procedure, shortened: as §1
Staphylococcus aureus [32] = experiment: Antimicrobial activity against Staphylococcus aureus at 1 umol/disk after 24 hrs by disk diffusion assay; assay type: functional; procedure, shortened: as §2

MIC (Enterobacter cloacae [1]) [µM]	MIC (Bacillus cereus [4]) [µM]	MIC (Staphylococcus aureus [6]) [µM]	MIC (Pseudomonas aeruginosa [10]) [µM]	Structure (SMILES)	MBC (Enterobacter cloacae [1]) [µM]	inhibition zone (IZ) (Bacillus cereus [2])	inhibition zone (IZ) (Pseudomonas aeruginosa [3])	MBC (Bacillus cereus [4]) [µM]	inhibition zone (IZ) (Escherichia coli [5])	MBC (Staphylococcus aureus [6]) [µM]	inhibition zone (IZ) (Bacillus cereus [7])	inhibition zone (IZ) (Pseudomonas aeruginosa [8])	inhibition zone (IZ) (Salmonella typhimurium [9])	MBC (Pseudomonas aeruginosa [10]) [µM]	inhibition zone (IZ) (Staphylococcus aureus [11])	inhibition zone (IZ) (Bacillus cereus [12])	inhibition zone (IZ) (Staphylococcus aureus [13])	inhibition zone (IZ) (Escherichia coli [14])	inhibition zone (IZ) (Micrococcus flavus [15]) [millimeter]	inhibition zone (IZ) (Listeria monocytogenes [16])	also measured
684 (≈ 401 µg/mL)	85 (≈ 49.8 µg/mL)	171 (≈ 100 µg/mL)	684 (≈ 401 µg/mL)	CC(=O)N1N=C(c2ccc(Nc3nc(Nc4ccccc4)nc(Nc4ccccc4)n3)cc2)CC1c1ccc([N+](=O)[O-])cc1 (stereo not given)	684 (≈ 401 µg/mL)	inactive	inactive	171 (≈ 100 µg/mL)	inactive	342 (≈ 200 µg/mL)	0.1 millimeter	inactive	inactive	684 (≈ 401 µg/mL)	inactive	inactive	inactive	inactive	0.04	inactive	inhibition zone (IZ) (Micrococcus flavus [17]): 0.07 millimeter; inhibition zone (IZ) (Salmonella typhimurium [18]): 0.1 millimeter; MBC (Micrococcus flavus [19]): 342 µM (≈ 200 µg/mL); MIC (Micrococcus flavus [19]): 171 µM (≈ 100 µg/mL); inhibition zone (IZ) (Enterobacter cloacae [20]): inactive; inhibition zone (IZ) (Salmonella typhimurium [21]): inactive; inhibition zone (IZ) (Escherichia coli [22]): inactive; zone of inhibition at 10 µg/disc (Micrococcus flavus [23]): 10 mm; MBC (Escherichia coli [24]): 342 µM (≈ 200 µg/mL); MIC (Escherichia coli [24]): 171 µM (≈ 100 µg/mL); inhibition zone (IZ) (Listeria monocytogenes [25]): inactive; inhibition zone (IZ) (Listeria monocytogenes [26]): 0.09 millimeter; inhibition zone (IZ) (Pseudomonas aeruginosa [27]): inactive; MBC (Salmonella typhimurium [28]): 684 µM (≈ 401 µg/mL); MIC (Salmonella typhimurium [28]): 684 µM (≈ 401 µg/mL); inhibition zone (IZ) (Enterobacter cloacae [29]): inactive; inhibition zone (IZ) (Enterobacter cloacae [30]): 0.09 millimeter; MBC (Listeria monocytogenes [31]): 684 µM (≈ 401 µg/mL); MIC (Listeria monocytogenes [31]): 684 µM (≈ 401 µg/mL); inhibition zone (IZ) (Staphylococcus aureus [32]): inactive
169 (≈ 100 µg/mL)	169 (≈ 100 µg/mL)	338 (≈ 200 µg/mL)	676 (≈ 401 µg/mL)	N#Cc1c(-c2ccc([N+](=O)[O-])cc2)cc(-c2ccc(Nc3nc(Nc4ccccc4)nc(Nc4ccccc4)n3)cc2)nc1N	338 (≈ 200 µg/mL)	inactive	inactive	338 (≈ 200 µg/mL)	inactive	676 (≈ 401 µg/mL)	inactive	inactive	inactive	676 (≈ 401 µg/mL)	inactive	inactive	inactive	inactive	0.04	inactive	inhibition zone (IZ) (Micrococcus flavus [17]): 0.07 millimeter; inhibition zone (IZ) (Salmonella typhimurium [18]; Salmonella enterica subsp. enterica serovar Typhimurium): inactive; MBC (Micrococcus flavus [19]): 676 µM (≈ 401 µg/mL); MIC (Micrococcus flavus [19]): 338 µM (≈ 200 µg/mL); inhibition zone (IZ) (Enterobacter cloacae [20]): inactive; inhibition zone (IZ) (Salmonella typhimurium [21]): inactive; inhibition zone (IZ) (Escherichia coli [22]): inactive; zone of inhibition at 10 µg/disc (Micrococcus flavus [23]): 6 mm; MBC (Escherichia coli [24]): 676 µM (≈ 401 µg/mL); MIC (Escherichia coli [24]): 338 µM (≈ 200 µg/mL); inhibition zone (IZ) (Listeria monocytogenes [25]): inactive; inhibition zone (IZ) (Listeria monocytogenes [26]): 0.1 millimeter; inhibition zone (IZ) (Pseudomonas aeruginosa [27]): 0.09 millimeter; MBC (Salmonella typhimurium [28]): 676 µM (≈ 401 µg/mL); MIC (Salmonella typhimurium [28]): 676 µM (≈ 401 µg/mL); inhibition zone (IZ) (Enterobacter cloacae [29]): inactive; inhibition zone (IZ) (Enterobacter cloacae [30]): 0.09 millimeter; MBC (Listeria monocytogenes [31]): 676 µM (≈ 401 µg/mL); MIC (Listeria monocytogenes [31]): 676 µM (≈ 401 µg/mL); inhibition zone (IZ) (Staphylococcus aureus [32]): inactive
